Assay results reported in ChEMBL document CHEMBL1129491, “Synthesis of non-nucleoside analogs of toyocamycin, sangivamycin, and ++thiosangivamycin: influence of various 7-substituents on antiviral activity” (J Med Chem, 1996).

Tests used:
HFF = test: Cytotoxicity against HFF cells, estimated by visual scoring of cells not affected by virus infection in the plaque reduction assay; assay type: functional, cell-based; settings: Homo sapiens
How it was run: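 Uninfected areas of HFF monolayers in the HCMV plaque-reduction assay examined at 35-fold magnification. Drug-induced cytopathology scored 0–4 on the day plaques were stained and counted.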

L1210 [1] = test: In vitro cytotoxicity against growth rate of L1210 cell at 100 uM was evaluated.; assay type: functional, Mus musculus
How it was run: (§1)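 L1210 murine leukemia cells in Fischer's medium with 10% heat-inactivated horse serum (56 °C, 30 min), exposed to 100 μM compound. Cells counted at 0, 24, 48, 72 and 96 h. Growth rate taken as the slope of semilog cell number versus time, expressed as percent of untreated control.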

Human betaherpesvirus 5 [2] = test: Antiviral activity against Human Cytomegalovirus (HCMV) replication in a plaque reduction assay; assay type: functional, organism-based
How it was run: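 Towne strain HCMV (plaque-purified P0) on HFF monolayers in MEM(E) with 10% FBS. Inoculum ca. 100 PFU per 0.2 mL; compounds dissolved in the overlay medium; plaques counted after staining. IC50 from linear regression of percent inhibition against log concentration. Ganciclovir as positive control; two or more experiments averaged.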

L1210 [3] = test: Inhibitory concentration required to decrease the growth rate of L1210 cells to one-half of the control rate.; assay type: functional, cell-based; settings: Mus musculus
How it was run: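 L1210 cells in Fischer's medium with 10% heat-inactivated horse serum, counted at 0, 24, 48, 72 and 96 h across selected compound concentrations. Growth rate is the semilog slope as percent of control. IC50 is the concentration that halves the growth rate; '>' values give the highest concentration tested.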

Human alphaherpesvirus 1 = test: Antiviral activity against HSV-1 replication was evaluated by ELISA; assay type: functional, organism-based
How it was run: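 HSV-1 strain S-148 ELISA following Prichard and Shipman. Drug concentrations applied to infected cultures; percent inhibition regressed linearly against log concentration and IC50 read from the regression line. Acyclovir as positive control. Most assays averaged over two or more experiments, but HSV-1 ELISAs were run once.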

KB [4] = test: Cytotoxic activity tested against exponentially growing KB cells, determined by staining method; assay type: functional, cell-based; settings: Homo sapiens
How it was run: (§2)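 KB cells (human oral epidermoid carcinoma) kept in MEM(H) with 10% calf serum and tested while exponentially growing. Toxicity measured by a previously described staining method. IC50 from linear regression of percent inhibition against log drug concentration; two or more experiments averaged.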

KB [5] = test: Cytotoxic activity against exponentially growing KB cells was determined by a staining method; assay type: functional, cell-based; settings: Homo sapiens; how it was run: as §2
Human betaherpesvirus 5 [6] = test: Antiviral activity in Human Cytomegalovirus Viral infection was evaluated by ELISA method; assay type: functional, organism-based
How it was run: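 MRC-5 cells held overnight at 37 °C, then infected with Towne HCMV at moi 0.002 PFU/cell. After 1 h adsorption, up to 10 drug concentrations added in triplicate. Fixed with 95% EtOH after 6.5 days. Blocked, then mouse anti-HCMV monoclonal (1:400, 1 h) and peroxidase anti-mouse (1:1000, 2 h). Read at 450/570 nm, background subtracted; IC50 by log-linear regression.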

L1210 [7] = test: In vitro cytotoxicity against growth rate of L1210 cell at 100 micro M was evaluated.; assay type: functional, Mus musculus; how it was run: as §1
L1210 [8] = test: Percent control against growth rate of L1210 cell at 100 micro M was evaluated.; assay type: functional, Mus musculus; how it was run: as §1

Row | SMILES | IC50 (HFF) [µM] | Control (L1210 [1]) [%] | IC50 (Human betaherpesvirus 5 [2]) [µM] | IC50 (L1210 [3]) [µM] | IC50 (Human alphaherpesvirus 1) [µM] | IC50 (KB [4]) [µM] | IC50 (KB [5]) [µM] | IC50 (Human betaherpesvirus 5 [6]) [µM] | Control (L1210 [7]) [%] | Control (L1210 [8]) [%]
1 | NC(=O)c1cn(Cc2ccccc2)c2ncnc(N)c12 | > 32 | 0 | > 100 | 16 | 33 | 75 |  |  |  | 
2 | Cc1cccc(Cn2cc(C#N)c3c(N)ncnc32)c1 | > 100 |  | > 100 |  | > 100 |  | > 100 |  |  | 
3 | Cc1ccc(Cn2cc(C#N)c3c(N)ncnc32)cc1 | > 100 | 64 | > 100 |  | > 100 | > 100 |  |  |  | 
4 | Cc1cccc(Cn2cc(C(=N)S)c3c(N)ncnc32)c1 | 66 |  | 0.25 |  | 15 | 30 |  |  |  | 
5 | CC(C)(C)c1ccc(Cn2cc(C(=N)S)c3c(N)ncnc32)cc1 | > 100 |  | 1.5 |  | 15 | 7 |  |  |  | 
6 | COCCOCn1cc(C(N)=S)c2c(N)ncnc21 | > 100 |  | 1 |  | 85 | 183 |  | 1.9 | 88 | 
7 | Cc1cccc(Cn2cc(C(N)=O)c3c(N)ncnc32)c1 | > 100 |  | > 100 |  | > 100 | > 100 |  |  |  | 
8 | N#Cc1cn([C@@H]2O[C@H](CO)[C@@H](O)[C@H]2O)c2ncnc(N)c12 [TOYOCAMYCIN] | < 0.01 |  |  |  |  | 0.03 |  |  |  | 
9 | N#Cc1c[nH]c2ncnc(N)c12 [TOYOCAMYCIN AGLYCONE] | 10 |  | 3.9 |  | > 100 | 18 |  |  |  | 
10 | COc1ccc(Cn2cc(C#N)c3c(N)ncnc32)cc1 | > 100 |  | > 100 |  | > 100 | > 100 |  |  |  | 
11 | CCCn1cc(C(=N)S)c2c(N)ncnc21 | 25 | 79 | 1.2 |  | 12 | 17 |  |  |  | 
12 | CCCn1cc(C#N)c2c(N)ncnc21 | > 100 | 74 | 36 |  | > 100 | > 100 |  |  |  | 
13 | NC(=S)c1cn(COCCO)c2ncnc(N)c12 | > 100 |  | 8.8 |  | 21 | 115 |  |  |  | 
14 | Cc1ccccc1Cn1cc(C(N)=O)c2c(N)ncnc21 | > 100 |  | 15 |  | > 100 | > 100 |  |  |  | 
15 | C=CCn1cc(C(N)=O)c2c(N)ncnc21 |  | 66 | > 100 |  | > 100 | 100 |  |  |  | 
16 | CC(C)(C)c1ccc(Cn2cc(C#N)c3c(N)ncnc32)cc1 | > 32 |  | 32 |  | > 100 | 3 |  |  |  | 
17 | Cc1ccc(Cn2cc(C(=N)S)c3c(N)ncnc32)cc1 | 100 | 92 | 0.1 | > 10 | 3.5 | 65 |  | 0.15 |  | 
18 | COCCOCn1cc(C(N)=O)c2c(N)ncnc21 | > 100 |  | > 100 |  | > 100 | > 100 |  |  | 92 | 
19 | Cn1cc(C#N)c2c(N)ncnc21 |  | 87 | > 100 |  | > 100 | > 100 |  | > 100 |  | 
20 | Cc1ccc(Cn2cc(C(N)=O)c3c(N)ncnc32)cc1 | > 100 | 2 | > 100 | 20 | > 100 | > 100 |  |  |  | 
21 | CCOCn1cc(C#N)c2c(N)ncnc21 | > 100 |  | > 100 |  | > 100 | > 100 |  |  | 76 | 
22 | NC(=S)c1cn(Cc2ccccc2)c2ncnc(N)c12 | > 32 | 0 | 0.36 | 70 | 7.4 | 32 |  | 0.33 |  | 

Row | SMILES | IC50 (HFF) [µM] | Control (L1210 [1]) [%] | IC50 (Human betaherpesvirus 5 [2]) [µM] | IC50 (L1210 [3]) [µM] | IC50 (Human alphaherpesvirus 1) [µM] | IC50 (KB [4]) [µM] | IC50 (KB [5]) [µM] | IC50 (Human betaherpesvirus 5 [6]) [µM] | Control (L1210 [7]) [%] | Control (L1210 [8]) [%]
23 | NC(=S)c1c[nH]c2ncnc(N)c12 | > 32 |  | 1.6 |  | 35 | 25 |  |  |  | 
24 | Cc1ccccc1Cn1cc(C(=N)S)c2c(N)ncnc21 | 66 |  | 0.1 |  | 0.9 | > 17 |  |  |  | 
25 | COc1ccc(Cn2cc(C(N)=O)c3c(N)ncnc32)cc1 | > 32 |  | 13 |  | 35 | 47 |  |  |  | 
26 | NC(=S)c1cn(COCc2ccccc2)c2ncnc(N)c12 | > 100 |  | 2.6 | 100 | 10 | > 100 |  | 1.8 | 52 | 
27 | CCOCn1cc(C(=N)S)c2c(N)ncnc21 | 66 |  | 2.7 |  | 40 | 68 |  | 7 | 111 | 
28 | COc1ccc(Cn2cc(C(=N)S)c3c(N)ncnc32)cc1 | 66 |  | 0.5 |  | 4 | 28 |  | 0.5 |  | 
29 | N#Cc1cn(Cc2ccccc2)c2ncnc(N)c12 | > 100 | 60 | > 100 |  | 90 | > 100 |  |  |  | 
30 | Cn1cc(C(=N)S)c2c(N)ncnc21 |  | 0 | 1.2 | 38 | 2.8 | 15 |  |  |  | 
31 | CCOCn1cc(C(N)=O)c2c(N)ncnc21 | > 100 |  | > 100 |  | > 100 | > 100 |  |  |  | 91
32 | CC(C)(C)c1ccc(Cn2cc(C(N)=O)c3c(N)ncnc32)cc1 | 100 |  | 28 |  | 50 | 0.9 |  |  |  | 
33 | CCCn1cc(C(N)=O)c2c(N)ncnc21 |  | 0 | > 100 | 73 | > 100 | 100 |  | > 100 |  | 
34 | N#Cc1cn(COCc2ccccc2)c2ncnc(N)c12 | > 100 |  | > 100 |  | > 100 | > 100 |  |  | 83 | 
35 | C=CCn1cc(C#N)c2c(N)ncnc21 |  | 75 | > 100 |  | > 100 | > 100 |  |  |  | 
36 | COCCOCn1cc(C#N)c2c(N)ncnc21 | > 100 |  | 90 |  | > 100 | > 100 |  |  | 88 | 
37 | Cn1cc(C(N)=O)c2c(N)ncnc21 |  | 89 | > 100 |  | > 100 | > 100 |  |  |  | 
38 | NC(=O)c1cn(COCc2ccccc2)c2ncnc(N)c12 | > 100 |  | > 100 | 70 | > 100 | > 100 |  |  | 0 | 
39 | C=CCn1cc(C(N)=S)c2c(N)ncnc21 |  | 0 | 2.1 | 38 | 4.5 | 19 |  |  |  | 
40 | NC(=S)c1cn(COC(CO)CO)c2ncnc(N)c12 | > 100 |  | 6.2 |  | > 100 | > 100 |  |  |  | 
41 | NC(=O)c1cn([C@@H]2O[C@H](CO)[C@@H](O)[C@H]2O)c2ncnc(N)c12 [SANGIVAMYCIN] | < 0.01 |  |  |  |  | 0.08 |  |  |  | 
42 | Cc1ccccc1Cn1cc(C#N)c2c(N)ncnc21 | > 100 |  | 3.4 |  | > 100 | > 100 |  | 32 |  | 
43 | NC(=S)c1cn([C@@H]2O[C@H](CO)[C@@H](O)[C@H]2O)c2ncnc(N)c12 | 0.2 |  | 0.2 |  |  |  |  |  |  | 
